Data on 13 compounds can be found in ChEMBL document CHEMBL1687881, “Synthesis and evaluation of aroylthiourea derivatives of 4-β-amino-4'-O-demethyl-4-desoxypodophyllotoxin as novel topoisomerase II inhibitors” (Eur J Med Chem, 2011).

One experiment concerns HepG2. Kind of experiment: Cytotoxicity against human HepG2 cells assessed as cell growth inhibition after 3 days by MTT assay. It counts as functional, cell-based. Particulars: HepG2, 72 h. The method, boiled down: (§1)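 Cells grown in RPMI-1640 with 10% FBS, penicillin 100 U/mL and streptomycin, 37 °C, 5% CO2. Exponential-phase cells seeded at 5 × 10⁴–1 × 10⁵ cells/mL, grown overnight, then treated with DMSO-predissolved compounds for 3 days. Medium replaced by MTT for 4 h at 37 °C; formazan dissolved in SDS/DMF/water/acetic acid buffer (pH 4.7); absorbance read at 570 nm. At least three independent experiments.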
Background: Tetrazolium assays rely on reduction of a dye to a coloured formazan, in cell work by metabolically active cells.

Another experiment concerns A549. Kind of experiment: Cytotoxicity against human A549 cells assessed as cell growth inhibition after 3 days by MTT assay. It is filed as functional, cell-based. Particulars: A549, 72 h. In outline:
as §1

Experiment [1] concerns HCT-116. Kind of experiment: Cytotoxicity against human HCT116 cells assessed as cell growth inhibition after 3 days by MTT assay. To be noted: HCT-116, 72 h. It is filed as functional, cell-based. The method, boiled down: as §1
Experiment [2] addresses DNA topoisomerase 2-alpha (Homo sapiens) (UniProt P11388). Nature of the experiment: Inhibition human topoisomerase 2 kDNA decatenation activity at 200 uM.
Experiment [3] relates to HCT-116. Nature of the experiment: Cell cycle arrest in human HCT116 cells assessed as accumulation at G1 phase at 1.25 uM after 24 hrs using propidium iodide by fluorescence flow cytometry. It is filed as functional. In outline:
(§2)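 HCT-116 cells incubated 24 h with test agent at […], stained with propidium iodide; DNA content analysed by fluorescence flow cytometry to give percentage of cells per cell-cycle phase. Values are means of at least three independent experiments.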

Experiment [4] deals with HCT-116. Kind of experiment: Cell cycle arrest in human HCT116 cells assessed as accumulation at G2/M phase at 10 uM after 24 hrs using propidium iodide by fluorescence flow cytometry. It is filed as functional. In outline: as §2
(A flow cytometer gives signals particle by particle.)

Experiment [5] relates to HCT-116. Nature of the experiment: Cell cycle arrest in human HCT116 cells assessed as accumulation at S phase at 1.25 uM after 24 hrs using propidium iodide by fluorescence flow cytometry. It is filed as functional. In outline: as §2
Experiment [6] relates to HCT-116. Nature of the experiment: Cell cycle arrest in human HCT116 cells assessed as accumulation at sub G1 phase at 2.5 uM after 24 hrs using propidium iodide by fluorescence flow cytometry. It counts as functional. In outline: as §2
For experiment [7], the system named is HCT-116. Nature of the experiment: Cell cycle arrest in human HCT116 cells assessed as accumulation at sub G1 phase at 10 uM after 24 hrs using propidium iodide by fluorescence flow cytometry. It counts as functional. The method, boiled down:
as §2

Experiment [8] has as its system HCT-116. Kind of experiment: Cell cycle arrest in human HCT116 cells assessed as accumulation at G1 phase at 10 uM after 24 hrs using propidium iodide by fluorescence flow cytometry. It counts as functional. The method, boiled down:
as §2

In experiment [9] the test system is HCT-116. Kind of experiment: Cell cycle arrest in human HCT116 cells assessed as accumulation at S phase at 5 uM after 24 hrs using propidium iodide by fluorescence flow cytometry. It counts as functional. In outline:
as §2

In experiment [10] the test system is HCT-116. Nature of the experiment: Cell cycle arrest in human HCT116 cells assessed as accumulation at S phase at 2.5 uM after 24 hrs using propidium iodide by fluorescence flow cytometry. It is filed as functional. In outline:
as §2

Experiment [11] has as its system HCT-116. Nature of the experiment: Cell cycle arrest in human HCT116 cells assessed as accumulation at S phase at 10 uM after 24 hrs using propidium iodide by fluorescence flow cytometry. It is filed as functional. In outline:
as §2

Experiment [12] has as its system HCT-116. Kind of experiment: Cell cycle arrest in human HCT116 cells assessed as accumulation at G2/M phase at 2.5 uM after 24 hrs using propidium iodide by fluorescence flow cytometry. It counts as functional. In outline:
as §2

Experiment [13] deals with HCT-116. Nature of the experiment: Cell cycle arrest in human HCT116 cells assessed as accumulation at G2/M phase at 1.25 uM after 24 hrs using propidium iodide by fluorescence flow cytometry. It is filed as functional. The method, boiled down: as §2
In experiment [14] the test system is HCT-116. Nature of the experiment: Cell cycle arrest in human HCT116 cells assessed as accumulation at G1 phase at 2.5 uM after 24 hrs using propidium iodide by fluorescence flow cytometry. It is filed as functional. In outline:
as §2

Experiment [15] deals with HCT-116. Kind of experiment: Cell cycle arrest in human HCT116 cells assessed as accumulation at sub G1 phase at 1.25 uM after 24 hrs using propidium iodide by fluorescence flow cytometry. It is filed as functional. The method, boiled down: as §2
In experiment [16] the test system is HCT-116. Nature of the experiment: Cell cycle arrest in human HCT116 cells assessed as accumulation at G1 phase at 5 uM after 24 hrs using propidium iodide by fluorescence flow cytometry. It counts as functional. The method, boiled down:
as §2

For experiment [17], the system named is HCT-116. Nature of the experiment: Cell cycle arrest in human HCT116 cells assessed as accumulation at G2/M phase at 5 uM after 24 hrs using propidium iodide by fluorescence flow cytometry. It counts as functional. In outline:
as §2

For experiment [18], the system named is HCT-116. Nature of the experiment: Cell cycle arrest in human HCT116 cells assessed as accumulation at sub G1 phase at 5 uM after 24 hrs using propidium iodide by fluorescence flow cytometry. It counts as functional. In outline: as §2

Structures are written as SMILES. Activity calls are given as the source filed them. The rule behind the calls is not given here.

As a reminder, the IC50 is the concentration that gives 50% inhibition.

Sequence of DNA topoisomerase 2-alpha (Homo sapiens) (P11388 whole entry): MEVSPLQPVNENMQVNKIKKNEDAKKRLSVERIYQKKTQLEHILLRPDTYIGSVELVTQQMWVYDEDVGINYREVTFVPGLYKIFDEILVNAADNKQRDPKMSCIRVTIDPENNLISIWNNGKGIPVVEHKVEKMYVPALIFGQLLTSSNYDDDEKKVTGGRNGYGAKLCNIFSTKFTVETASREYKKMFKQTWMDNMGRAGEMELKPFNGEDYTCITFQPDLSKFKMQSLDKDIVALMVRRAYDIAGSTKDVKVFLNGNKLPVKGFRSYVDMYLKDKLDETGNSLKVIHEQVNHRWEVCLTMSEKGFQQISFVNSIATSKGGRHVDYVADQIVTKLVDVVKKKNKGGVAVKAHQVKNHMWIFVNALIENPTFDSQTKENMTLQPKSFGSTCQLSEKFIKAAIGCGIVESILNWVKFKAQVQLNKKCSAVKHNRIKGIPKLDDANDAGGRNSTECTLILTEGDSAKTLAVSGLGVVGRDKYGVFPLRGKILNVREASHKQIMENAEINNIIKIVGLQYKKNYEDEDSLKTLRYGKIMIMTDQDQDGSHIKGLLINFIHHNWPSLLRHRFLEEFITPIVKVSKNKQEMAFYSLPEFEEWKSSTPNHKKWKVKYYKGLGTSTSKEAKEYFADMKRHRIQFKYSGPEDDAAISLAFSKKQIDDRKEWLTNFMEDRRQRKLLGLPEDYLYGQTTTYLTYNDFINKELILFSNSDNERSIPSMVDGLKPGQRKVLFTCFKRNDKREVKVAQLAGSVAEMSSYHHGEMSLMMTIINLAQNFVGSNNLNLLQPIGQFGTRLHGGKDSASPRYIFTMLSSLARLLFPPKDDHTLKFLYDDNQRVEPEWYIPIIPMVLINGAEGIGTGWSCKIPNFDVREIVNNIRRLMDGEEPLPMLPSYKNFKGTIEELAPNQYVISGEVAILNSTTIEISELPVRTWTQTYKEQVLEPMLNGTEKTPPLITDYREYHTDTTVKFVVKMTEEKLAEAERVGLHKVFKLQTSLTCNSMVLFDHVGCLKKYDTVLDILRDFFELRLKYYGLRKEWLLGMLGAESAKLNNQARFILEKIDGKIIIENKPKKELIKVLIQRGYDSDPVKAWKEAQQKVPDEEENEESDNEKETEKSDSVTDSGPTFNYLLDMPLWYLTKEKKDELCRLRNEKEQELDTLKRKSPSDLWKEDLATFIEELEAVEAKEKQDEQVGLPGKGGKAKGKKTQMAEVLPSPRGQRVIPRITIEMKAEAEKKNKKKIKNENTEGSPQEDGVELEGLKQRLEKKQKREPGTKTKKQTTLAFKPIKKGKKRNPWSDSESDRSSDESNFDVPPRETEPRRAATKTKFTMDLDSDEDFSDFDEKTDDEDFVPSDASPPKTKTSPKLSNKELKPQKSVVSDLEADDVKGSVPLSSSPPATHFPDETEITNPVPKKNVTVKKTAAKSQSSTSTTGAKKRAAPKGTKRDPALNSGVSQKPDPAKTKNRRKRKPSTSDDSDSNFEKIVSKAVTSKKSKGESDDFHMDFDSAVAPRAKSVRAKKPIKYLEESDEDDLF

For the compound `COc1cc([C@@H]2c3cc4c(cc3[C@@H](N)[C@H]3COC(=O)[C@H]23)OCO4)cc(OC)c1O`, the IC50 was determined as 1.5 µM with HepG2, 5.2 µM in the experiment with A549 and 2.1 µM in the experiment on HCT-116 [1].
Take `COc1cc([C@@H]2c3cc4c(cc3[C@@H](NC(=S)NC(=O)c3ccccc3I)[C@H]3COC(=O)[C@H]23)OCO4)cc(OC)c1O`: the inhibition result in experiment [2] is “Active”. In addition, the values for the IC50 with HepG2, with A549 and in the experiment with HCT-116 [1] were 6.7 µM, 15.1 µM and 6.7 µM, respectively.
Turning to `COc1cc([C@@H]2c3cc4c(cc3[C@@H](NC(=S)NC(=O)c3ccc(C)cc3)[C@H]3COC(=O)[C@H]23)OCO4)cc(OC)c1O`, the IC50 came to 3 µM in the experiment on HepG2, 11.3 µM with A549 and 6.8 µM in the experiment with HCT-116 [1].
Consider `COc1cc([C@@H]2c3cc4c(cc3[C@@H](NC(=S)NC(=O)c3ccccc3Br)[C@H]3COC(=O)[C@H]23)OCO4)cc(OC)c1O`, for which the half-maximal inhibitory concentration (IC50) in the experiment with HepG2 worked out at 5.1 µM; in the experiment on A549 it was 11.4 µM; with HCT-116 [1], 6.2 µM.
The matching figures for `COc1cc([C@@H]2c3cc4c(cc3[C@@H](NC(=S)NC(=O)c3ccc(Cl)cc3)[C@H]3COC(=O)[C@H]23)OCO4)cc(OC)c1O`: 7.6 µM, 11.5 µM and 7.2 µM.
In the case of `COc1cc([C@@H]2c3cc4c(cc3[C@@H](NC(=S)NC(=O)c3cccc(C)c3)[C@H]3COC(=O)[C@H]23)OCO4)cc(OC)c1O`, the figures for the 50% inhibitory concentration (IC50) with HepG2, in the experiment on A549 and with HCT-116 [1] were 4.6 µM, 13.3 µM and 5.5 µM, respectively.
On the same counts, the results for `COc1cc([C@@H]2c3cc4c(cc3[C@@H](O[C@@H]3O[C@@H]5CO[C@@H](C)O[C@H]5[C@H](O)[C@H]3O)[C@H]3COC(=O)[C@H]23)OCO4)cc(OC)c1O` [ETOPOSIDE] are 4.9 µM, 21.4 µM and 13.5 µM.
Turning to `COc1cc([C@@H]2c3cc4c(cc3[C@@H](NC(=S)NC(=O)c3ccccc3)[C@H]3COC(=O)[C@H]23)OCO4)cc(OC)c1O`, the Activity with HCT-116 [3] was determined as 48.6%; with HCT-116 [4] it was 96.45%; with HCT-116 [5] it was 8.74%; in the experiment with HCT-116 [6], 0%; with HCT-116 [7], 0%; in the experiment on HCT-116 [8], 3.55%. Besides, the Activity was 0% in the experiment on HCT-116 [9]; 5.09% in the experiment on HCT-116 [10]; 0% in the experiment with HCT-116 [11]; 93.11% with HCT-116 [12]; 42.66% in the experiment with HCT-116 [13]; 1.8% in the experiment with HCT-116 [14]. Besides, the Activity with HCT-116 [15] worked out at 0%; in the experiment with HCT-116 [16], 4.23%; in the experiment on HCT-116 [17], 95.77%; with HCT-116 [18], 0%. In [2], the inhibition result is “Active”. Further, the IC50 with HepG2 was found to be 6.1 µM; with A549 it was 9.8 µM; in the experiment on HCT-116 [1], 6.3 µM.
In the case of `COc1cc([C@@H]2c3cc4c(cc3[C@@H](NC(=S)NC(=O)c3ccccc3Cl)[C@H]3COC(=O)[C@H]23)OCO4)cc(OC)c1O`, the figures for the IC50 with HepG2, in the experiment with A549 and in the experiment on HCT-116 [1] were 7.7 µM, 10.3 µM and 7.7 µM, respectively.
For `COc1cc([C@@H]2c3cc4c(cc3[C@@H](NC(=S)NC(=O)c3ccccc3C)[C@H]3COC(=O)[C@H]23)OCO4)cc(OC)c1O`, the IC50 in the experiment with HepG2 worked out at 5.2 µM; with A549, 12.2 µM; with HCT-116 [1], 4.7 µM.
On the same counts, the results for `COc1cc([C@@H]2c3cc4c(cc3[C@@H](NC(=S)NC(=O)c3ccc(F)cc3)[C@H]3COC(=O)[C@H]23)OCO4)cc(OC)c1O` are 8.3 µM, 10.8 µM and 6.8 µM.
In the case of `COc1cc([C@@H]2c3cc4c(cc3[C@@H](NC(=S)NC(=O)c3cccc(Cl)c3)[C@H]3COC(=O)[C@H]23)OCO4)cc(OC)c1O`, the IC50 with HepG2 amounted to 7.6 µM; in the experiment on A549, 17.9 µM; in the experiment on HCT-116 [1], 6.8 µM.
`COc1cc([C@@H]2c3cc4c(cc3[C@@H](NC(=S)NC(=O)c3cccc5ccccc35)[C@H]3COC(=O)[C@H]23)OCO4)cc(OC)c1O`: in experiment [2], the inhibition result was “Active”. Moreover, the IC50 was found to be 18.7 µM with HepG2, 6 µM in the experiment with A549 and 2.2 µM in the experiment with HCT-116 [1].
